Bioassay records from PubChem BioAssay.
Most compounds without a hit are left out; they make up all but 1.8% or so of the library.
PREPL inh: inhibitors of human prolyl oligopeptidase-like enzyme PREPL | Q4J6C6 | recombinant PREPL, fluorescence polarization activity-based probe | inhibition, % at 5.96 µM | 320,000 compounds, 0.68% hits | AID 2751; in the data active = inhibition above about 43%
SKN-1 inh: inhibitors of C. elegans SKN-1. C. elegans VP596 Pgst-4::GFP/RFP ratio, acrylamide-induced, 24 h. inhibition, % at 21.8 µM. 360,000 compounds, 0.49% hits. AID 624304;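 active = interference check ratio from 0.5 to 1.5 plus GFP to RFP signal ratio inhibition reaching or exceeding a fixed threshold, cut at about 30% in these data, passing the limit was not always enough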
iPSC survival up: increases survival of single human iPS cells | 360,000 compounds, 0.044% hits | survival enhancement, % at 20 µM | hiPSC single-cell survival, ATPlite luminescence; 100% = ROCK inhibitor wells, 0% = DMSO; in the data active = survival enhancement above about 18%;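 note: cells exposed to compounds for 16 hours before the ATP read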
MT1-MMP act inh: blocks activation of human MT1-MMP; P50281; GFP/RFP ratio change, % at 20 µM; AID 651647; 360,000 compounds, 0.061% hits; HT1080 RFP-PRO-GFP cells, GFP/RFP ratio fluorescence, overnight; percent of plate control window, DMSO zero;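 active = GFP/RFP ratio change of at least 30% with cell ATP level not reduced by more than half and red fluorescence within 50% of control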
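Assay system – RFP-PRO-GFP reporter HT1080 cells · Compound dosing – single dose of 20 µM compound, 1% DMSO final · Incubation – overnight compound exposure at 37 °C · Measure – GFP/RFP fluorescence ratio · Benchmarks – DMSO wells and RFP-L50D-GFP cells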
eLon inh: E. coli protease La inhibition; P0A9M0; purified E. coli Lon protease, fluorescence polarization; inhibition, % at 7.94 µM; 360,000 compounds, 0.42% hits; AID 602123; in the data active = inhibition above about 13%, passing the limit was not always enough
Target sequence (P0A9M0 whole entry, looked up): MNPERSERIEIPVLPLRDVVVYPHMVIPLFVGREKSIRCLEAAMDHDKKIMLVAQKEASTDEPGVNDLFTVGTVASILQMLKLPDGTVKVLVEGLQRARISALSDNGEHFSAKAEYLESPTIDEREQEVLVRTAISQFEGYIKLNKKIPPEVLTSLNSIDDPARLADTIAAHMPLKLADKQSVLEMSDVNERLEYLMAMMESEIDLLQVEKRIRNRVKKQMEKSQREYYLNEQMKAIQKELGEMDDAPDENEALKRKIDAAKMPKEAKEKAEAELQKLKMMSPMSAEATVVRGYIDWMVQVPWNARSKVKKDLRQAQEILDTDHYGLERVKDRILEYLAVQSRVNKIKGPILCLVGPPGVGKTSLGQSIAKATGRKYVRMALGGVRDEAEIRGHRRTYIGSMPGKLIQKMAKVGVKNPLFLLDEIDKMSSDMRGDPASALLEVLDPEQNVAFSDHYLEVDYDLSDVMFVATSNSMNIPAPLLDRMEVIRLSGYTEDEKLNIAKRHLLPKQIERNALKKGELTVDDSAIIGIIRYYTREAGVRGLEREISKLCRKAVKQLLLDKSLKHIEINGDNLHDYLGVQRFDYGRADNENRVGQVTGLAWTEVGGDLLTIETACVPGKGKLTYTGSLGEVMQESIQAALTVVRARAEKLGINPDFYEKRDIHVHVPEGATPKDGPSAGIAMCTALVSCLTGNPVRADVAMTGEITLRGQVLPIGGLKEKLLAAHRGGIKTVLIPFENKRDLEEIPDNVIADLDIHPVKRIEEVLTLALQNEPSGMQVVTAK
Tb MetRS inh: blocks T. brucei methionyl-tRNA synthetase activity; purified T. brucei MetRS, ATP depletion, Kinase-Glo luminescence; inhibition, % at 11.9 µM; 360,000 compounds, 0.4% hits; AID 624268;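 active = inhibition above a per-plate cutoff of the control wells' mean inhibition plus 3 SD, cut at about 5.5% in these data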
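Dosing: 11.9 µM single point; system: parasite MetRS enzyme; technique: luminescence of leftover ATP; times: 15 min enzyme-compound preincubation, 2 h reaction, 10 min detection, 25 °C; replicates: each compound tested once; read-out basis: percent inhibition relative to median high and low control wells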
Tb MetRS conf: confirmation of Trypanosoma brucei MetRS inhibitors. shares compounds with Tb MetRS inh. inhibition, % at 11.9 µM. T. brucei MetRS enzyme, luminescence (ATP depletion). 1,400 compounds, 93% hits; in the data active = inhibition above about 7%
Jurkat cytotox: Jurkat T cell cytotoxicity for MetRS hits; shares compounds with Tb MetRS inh; Jurkat cells viability, ATP luminescence; inhibition, % at 8.3 µM; 1,400 compounds, 12% hits; in the data active = inhibition above about 15%
TbMetRS FP orth: orthogonal test for Trypanosoma brucei MetRS inhibitors; AID 651607; purified T. brucei MetRS, fluorescence polarization; inhibition, % at 11.9 µM; shares compounds with Tb MetRS inh; 1,400 compounds, 44% hits; in the data active = inhibition above about 17%
Large screens that a line does not name were inactive (follow-up assays come after a bar, where shown).

O=C(c1cccc(Cl)c1)N1CCC(=O)N([C@H](COCc2ccccc2)Cc2ccccc2)CC1	none (no result: PREPL inh)
CC(NC(=O)c1ccco1)c1nc(-c2ccc(Cl)cc2)no1 (centres undefined)	none
CCOC(=O)C1=C(C)N=c2sc(=Cc3ccc(OCC(=O)O)cc3)c(=O)n2C1c1ccc(Cl)cc1 (centres undefined)	none (no result: PREPL inh)
Cc1cc(Cl)ccc1OCc1nnc2n1CCCCC2	Tb MetRS inh 9.4 | Tb MetRS conf 20.2 | Jurkat cytotox inactive | TbMetRS FP orth inactive
C=CCNc1ncnc2c1[nH]c1ccc(Cl)cc12	Tb MetRS inh 51.0 | Tb MetRS conf 63.9 | Jurkat cytotox 17.7 | TbMetRS FP orth 37.9
CC(=O)Oc1ccc(C(=O)NCc2ccc3c(c2)OCO3)cc1	none
Nc1nc(Cl)cc(=O)n1Cc1ccc(Cl)cc1	Tb MetRS inh 9.4 | Tb MetRS conf 18 | Jurkat cytotox inactive | TbMetRS FP orth inactive
Cc1ccc(-c2nnn(CCC(=O)N3CCCCC3C)n2)cc1 (centres undefined)	none
COC(=O)c1nc[nH]c1[N+](=O)[O-]	none (no result: PREPL inh)
COc1ccc(N2CCN(C(=O)c3ccc4c(c3)CC(c3ccccc3)OC4=O)CC2)cc1 (centres undefined)	none (no result: PREPL inh)
c1ccc(CN2CCC(CNc3ncnc4ccccc34)C2)cc1 (centres undefined)	Tb MetRS inh 6.2 (no result: PREPL inh) | Tb MetRS conf 28 | Jurkat cytotox 27 | TbMetRS FP orth inactive
O=C(Nc1ccc(Cl)cc1)Nc1cc(S(=O)(=O)N2CCOCC2)ccc1N1CCCC1	Tb MetRS inh 38 | Tb MetRS conf 60 | Jurkat cytotox inactive | TbMetRS FP orth 35
CCN(CC)C(=O)CSc1nnc2nnc3cc(C)ccc3n12	none
O=[N+]([O-])c1ccc(NCCNc2ccc(Cl)nn2)cc1	Tb MetRS inh 11.1 | Tb MetRS conf 18.1 | Jurkat cytotox inactive | TbMetRS FP orth inactive
Cc1ccc(S(=O)(=O)Nc2ccnc3ccccc23)cc1	Tb MetRS inh 7.0 | Tb MetRS conf 15 | Jurkat cytotox inactive | TbMetRS FP orth inactive
O=C(NCCNc1ccnc2cc(Cl)ccc12)c1ccccc1F	Tb MetRS inh 8.7 | Tb MetRS conf 13 | Jurkat cytotox 47 | TbMetRS FP orth inactive
Cc1cccc(CSCCNC(=O)Nc2ccccc2)c1	Tb MetRS inh 15 | Tb MetRS conf 24 | Jurkat cytotox inactive | TbMetRS FP orth inactive
Nc1ccc(N2CCOCC2)c2nonc12	Tb MetRS inh 26 | Tb MetRS conf inactive | Jurkat cytotox inactive | TbMetRS FP orth inactive
O=C(COc1ccc(Cl)cc1Cl)NNC(=S)NCc1ccco1	Tb MetRS inh 6.4 | Tb MetRS conf inactive | Jurkat cytotox inactive | TbMetRS FP orth inactive
COc1ccc2c(c1)c(/C=N/Nc1nc3ccccc3[nH]1)c(C)n2C	Tb MetRS inh 7.1 | Tb MetRS conf 19 | Jurkat cytotox 16 | TbMetRS FP orth 18
CCCCNc1nc2ccccc2[nH]1	Tb MetRS inh 8.0 | Tb MetRS conf 14 | Jurkat cytotox inactive | TbMetRS FP orth inactive
Cn1c(CSc2nc3ccc(Br)cc3[nH]2)nc2ccccc21	Tb MetRS inh 12 | Tb MetRS conf 18 | Jurkat cytotox inactive | TbMetRS FP orth inactive
Cc1ccc2nc(-c3ccc(SCC(=O)O)nc3)[nH]c2c1	Tb MetRS inh 10 | Tb MetRS conf 21 | Jurkat cytotox inactive | TbMetRS FP orth inactive
COC(=O)CSc1nnc(CNC(=O)c2ccc(S(=O)(=O)N3CCOCC3)cc2)n1C	none
CCOC(=O)CNC(=O)CSc1ccc(-c2nc3ccccc3[nH]2)cn1	Tb MetRS inh 9.1 | Tb MetRS conf 28 | Jurkat cytotox inactive | TbMetRS FP orth inactive
O=C(Cc1ccccc1)Nc1nonc1NC(=O)c1ccccc1	Tb MetRS inh 9.1 | Tb MetRS conf 16 | Jurkat cytotox inactive | TbMetRS FP orth inactive
Cc1ccc(C(=O)N[C@H](C(=O)N2CCN(c3ccccc3F)CC2)C(C)C)cc1	none
CCOC(=O)CNC(=O)C1CCCc2c1[nH]c1ccc(Cl)cc21 (centres undefined)	Tb MetRS inh 12 | Tb MetRS conf 20 | Jurkat cytotox inactive | TbMetRS FP orth inactive
O=C(NCCc1ccccc1)C(c1ccccc1F)N(C(=O)c1csnn1)C1CC1 (centres undefined)	none
CCOc1ccc(C=Nc2cccc3ncccc23)cc1	none
O=C(CC(=O)Nc1cccc(Cl)c1)N/N=C\c1ccccc1	Tb MetRS inh 36.2 | Tb MetRS conf 82.1 | Jurkat cytotox inactive | TbMetRS FP orth 51.4
COC(=O)[C@H](NC(=O)c1cc(-c2ccccc2)sc1N)C(C)C	none (no result: PREPL inh, iPSC survival up, eLon inh)
COc1ccc2c(c1)nc(SCC(=O)c1cccs1)n2C	none
OCCNc1nc(Nc2ccc(Br)cc2)nc2ccccc12	none (no result: SKN-1 inh, iPSC survival up, MT1-MMP act inh, eLon inh, Tb MetRS inh)
COc1cc(OC)c(OC)cc1/C=N/Nc1nc2ccccc2[nH]1	Tb MetRS inh 8.7 | Tb MetRS conf 18 | Jurkat cytotox inactive | TbMetRS FP orth 31
O=c1cc(CN2CCN(C/C=C/c3ccccc3)CC2)c2cc(O)c(-c3ccccc3)cc2o1	none
COc1ccc(-c2noc(CCC(=O)NC3CCCCCC3)n2)cc1OC	none (no result: PREPL inh)
CCN(C(=O)CN1CCCCCC1)c1c(N)n(Cc2ccccc2)c(=O)[nH]c1=O	none
CC(=O)c1cccc(-c2ccc3c(c2)C(C)(Cc2ccccc2F)C(=O)N3)c1 (centres undefined)	none (no result: PREPL inh)
Nc1ccc(Oc2ncccn2)c(Cl)c1	none
Clc1ccc(OCCNCCc2ccccc2)cc1	none
CC(C(=O)Nc1ccc(O)cc1)c1cccc(C(=O)c2ccccc2)c1 (centres undefined)	Tb MetRS inh 22 | Tb MetRS conf 30 | Jurkat cytotox 19 | TbMetRS FP orth 31
CC(=O)NS(=O)(=O)c1ccc(NC(=O)/C=C/c2cn(-c3ccccc3)nc2-c2ccccc2)cc1	Tb MetRS inh 51 | Tb MetRS conf 49 | Jurkat cytotox inactive | TbMetRS FP orth 42
CSc1ncc(CN2CCN(C3CCCCC3)C(CCO)C2)cn1 (centres undefined)	none
O=c1c(OC2OC(CO)C(O)C(O)C2OC2OC(CO)C(O)C(O)C2O)c(-c2ccc(O)cc2)oc2cc(O)cc(O)c12 (centres undefined)	Tb MetRS inh 7.1 | Tb MetRS conf 22 | Jurkat cytotox inactive | TbMetRS FP orth 23
C(=N\Nc1nc2ccccc2[nH]1)/c1cccc2nccnc12	Tb MetRS inh 5.9 | Tb MetRS conf 9.9 | Jurkat cytotox 96 | TbMetRS FP orth 25
Cc1ccc(-c2nc3ccc(Cl)cn3c2Cc2ccsc2)cc1	none (no result: PREPL inh)
